16 molecules from ChEMBL document CHEMBL3865803, “Bicyclic octahydrocyclohepta[b]pyrrol-4(1H)one derivatives as novel selective anti-hepatitis C virus agents” (Eur J Med Chem, 2016) can be followed below.

The structures appear in SMILES notation.

Data set [1] has as its system Hepatitis C virus. Briefly: Antiviral activity against HCV genotype 2a infected in human Huh7.5-FGR-JC1-Rluc2A replicon cells assessed as inhibition of viral RNA replication at 50 uM measured after 48 hrs by luciferase reporter gene assay relative to control. The class given is functional, Hepacivirus hominis. The settings on record: Huh-7, 48 h. The method in brief:
(§1)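 Replicon cells (gt1b firefly luciferase; gt2a Renilla luciferase) in DMEM/10% FBS with G418, ~1 × 10^4 cells/well, dosed 12 h after seeding with 50 µM compound or DMSO (1% final) for 48 h at 37 °C. Cells were PBS-washed and luciferase read; % inhibition was taken versus DMSO-treated cells, mean±SD, n=3.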
(In antiviral work, replicon cells carry a viral genome segment that copies itself.)

The test system of data set [2] is Hepatitis C virus. Briefly: Antiviral activity against HCV genotype 1b infected in human Huh7/Rep-Feo1b replicon cells assessed as inhibition of viral RNA replication at 50 uM measured after 48 hrs by luciferase reporter gene assay relative to control. The class given is functional, Hepacivirus hominis. The settings on record: Huh-7, 48 h. The method in brief:
as §1

The nature of data set [3]: Cytotoxicity against human Huh7.5 cells measured after 48 hrs by MTS assay. The settings on record: for CC50 at 48 h: Huh7.5 cells; for Activity: huh-7, 48 h. In kind it is toxicity, cell-based, Huh-7. The essentials:
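Parental Huh7.5 cells were treated 12 h after seeding with 8-10 dilutions of compound or DMSO (1% final) for 48 h at 37 °C. Viability was read by MTS bioreduction to formazan. CC50 is the concentration halving the MTS signal, mean ± SD of three independent experiments.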
For orientation: Tetrazolium dyes change colour on reduction, which living cells bring about.

For `CCOC(=O)[C@H](C)N1CC[C@H]2C(=O)CCCC[C@@H]21`, in the data set with Hepatitis C virus [1], the inhibition (in general, how much of the control response was suppressed) at 50 µM amounted to 83%.

In the case of `CCOC(=O)[C@@H](C)N1CC[C@H]2C(=O)CCCC[C@@H]21`, the inhibition at 50 µM with Hepatitis C virus [2] was 24%; with Hepatitis C virus [1], 38%. Also, the cytotoxic concentration (CC50) (in general, the concentration at which the toxic effect on the cells reaches its halfway point) at 48 h in data set [3] is more than 100 µM. In data set [3], this molecule showed an Activity of 88%.

For `Cc1ccc(S(=O)(=O)N2[C@H](C(=O)N3CCOCC3)C[C@@H]3C(=O)CCCC[C@@H]32)cc1` (racemic), the inhibition at 50 µM in the data set on Hepatitis C virus [2] was determined as 19%; with Hepatitis C virus [1], 12%. The molecule further came in with a CC50 at 48 h in data set [3] of more than 200 µM.

In the case of `Cc1ccc(S(=O)(=O)N2[C@H]3CCCCC(=O)[C@@]3(C)C[C@H]2C(=O)O)cc1` (racemic), the inhibition at 50 µM turned out to be 41% in the data set with Hepatitis C virus [2] and 33% in the data set with Hepatitis C virus [1]. Further, the cytotoxic concentration (CC50) at 48 h in data set [3] is more than 200 µM.

As for `O=C1CCCC[C@@H]2[C@@H](N1)[C@H](c1cccc(F)c1)CN2Cc1ccccc1` (racemic), the inhibition at 50 µM with Hepatitis C virus [2] is 49%; in the data set with Hepatitis C virus [1] it was 80%.

`CCOC(=O)[C@@H]1C[C@@H]2[C@@H](CCC[C@@H]2O)N1S(=O)(=O)c1ccc(C)cc1` (racemic): the inhibition at 50 µM in the data set on Hepatitis C virus [2] was found to be 38%. For the same molecule, the inhibition at 50 µM with Hepatitis C virus [1] was determined as 45%. In data set [3], this molecule registered a CC50 at 48 h of more than 150 µM and an Activity of 93%.

For the molecule `Cc1ccc(S(=O)(=O)N2[C@H](C(N)=O)C[C@@H]3C(=O)CCCC[C@@H]32)cc1` (racemic), the inhibition at 50 µM in the data set on Hepatitis C virus [1] was 38%. This molecule came in with a CC50 at 48 h in data set [3] of more than 200 µM.

In the case of `O=C(O)[C@@H]1C[C@H]2[C@@H](O)CCC[C@H]2N1` (racemic), the inhibition at 50 µM with Hepatitis C virus [1] was found to be 12%.

Take `COc1cccc([C@@H]2CN(Cc3ccccc3)[C@@H]3CCCCC(=O)N[C@H]32)c1` (racemic): the inhibition at 50 µM was 59% in the data set with Hepatitis C virus [2] and 54% with Hepatitis C virus [1].

Turning to `Cc1ccc(S(=O)(=O)N2[C@H](C(=O)O)C[C@@H]3C(=O)CCCC[C@@H]32)cc1` (racemic), the inhibition at 50 µM is 14% with Hepatitis C virus [2] and 42% with Hepatitis C virus [1]. The CC50 at 48 h in data set [3] is more than 200 µM.

For the molecule `Cl.Cl.Fc1cccc([C@@H]2CN(Cc3ccccc3)[C@@H]3CCCCCN[C@H]32)c1` (racemic), the inhibition at 50 µM with Hepatitis C virus [2] was 98%. For the same molecule, the inhibition at 50 µM in the data set with Hepatitis C virus [1] was 61%. In data set [3], this molecule displayed a half-maximal cytotoxic concentration (CC50) at 48 h of less than 50 µM and an Activity of 11%.

`O=C1CCCC[C@@H]2[C@H]1[C@@H](c1ccccc1)CN2Cc1ccccc1` (racemic): the inhibition at 50 µM in the data set on Hepatitis C virus [2] came out at 38%; with Hepatitis C virus [1], 4%.

As for `CCOC(=O)[C@@H]1C[C@@H]2C(=O)CCCC[C@@H]2N1S(=O)(=O)c1ccnn1C` (racemic), the inhibition at 50 µM in the data set with Hepatitis C virus [1] was 17%. In data set [3], this molecule gave a CC50 at 48 h of more than 200 µM.

For the molecule `CCOC(=O)[C@@H]1C[C@@H]2/C(=N/OCc3ccccc3)CCCC[C@@H]2N1S(=O)(=O)c1ccc(C)cc1` (racemic), the inhibition at 50 µM in the data set with Hepatitis C virus [1] was 30%. The molecule also returned a CC50 at 48 h in data set [3] of more than 200 µM.

For `CC(C)(C)OC(=O)N1CC[C@@H]2NC[C@H](c3ccccc3)[C@H]2C(=O)C1.Cl` (racemic), the inhibition at 50 µM in the data set on Hepatitis C virus [2] was found to be 48%. Also, in the data set with Hepatitis C virus [1], the inhibition at 50 µM turned out to be 47%. In data set [3], this molecule yielded a CC50 at 48 h of more than 150 µM and an Activity of 97%.

With `CCNC(=O)[C@@H]1C[C@@H]2C(=O)CCCC[C@@H]2N1S(=O)(=O)c1ccc(C)cc1` (racemic), the inhibition at 50 µM is 15% in the data set with Hepatitis C virus [2] and 39% with Hepatitis C virus [1]. Also, the CC50 at 48 h in data set [3] is more than 200 µM.
